According to ChEMBL document CHEMBL1157567, “Design, synthesis, and evaluation of 2-methyl- and 2-amino-N-aryl-4,5-dihydrothiazolo[4,5-h]quinazolin-8-amines as ring-constrained 2-anilino-4-(thiazol-5-yl)pyrimidine cyclin-dependent kinase inhibitors” (J Med Chem, 2010):
Calls of active or inactive are those of the source. The calls are words filed in the database; no cut-off is given here.

Assays:
[1] = molecular target: Cyclin-dependent kinase 1/cyclin B1 (Homo sapiens, UniProt P06493); experiment: inhibition of CDK1/Cyclin B; type: protein-complex assay
Procedure, shortened: (§1)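 Kinase activity measured over 10-point dose-response curves to give IC50; apparent Ki derived from IC50 using the ATP Km of each kinase.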

[2] = molecular target: Cyclin-dependent kinase 2/cyclin E1 (Homo sapiens, UniProt P24941); experiment: inhibition of CDK2/Cyclin E; type: protein-complex assay; procedure, shortened: as §1
[3] = molecular target: Cyclin-dependent kinase 4/cyclin D1 (Homo sapiens, UniProt P11802); experiment: inhibition of CDK4/Cyclin D1; type: protein-complex assay; procedure, shortened: as §1
[4] = molecular target: Cyclin-dependent kinase 7/ cyclin H (Homo sapiens, UniProt P50613); experiment: inhibition of CDK7/Cyclin H/MAT1; type: protein-complex assay; procedure, shortened: as §1
CDK9/cyclin T1 = CDK9/cyclin T1 (Homo sapiens, UniProt P50750); experiment: inhibition of CDK9/CyclinT1; type: protein-complex assay; procedure, shortened: as §1
WI-38 [5] = experiment: Induction of apoptosis in human WI38 cells assessed as caspase 3/7 activity at 2.5 uM after 24 hrs […]; type: functional, cell-based
Procedure, shortened: (§2)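 Caspase-3/7 luminescent assay: 10 000 cells seeded per well, treated 24 h; detection reagent added directly at equal volume to medium, read after further 30 min at room temperature.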

A549 = experiment: Antiproliferative activity against human A549 cells after 72 hrs by MTT assay; type: functional, cell-based; details: A549, 72 h
Procedure, shortened: (§3)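 MTT (thiazolyl blue tetrazolium) colorimetric viability read-out after 72 h continuous exposure of cultured cells to test compound.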

HeLa = experiment: Antiproliferative activity against human HeLa cells after 72 hrs by MTT assay; type: functional, cell-based; procedure, shortened: as §3
HT-29 = experiment: Antiproliferative activity against human HT-29 cells after 72 hrs by MTT assay; type: functional, cell-based; details: HT-29, 72 h; procedure, shortened: as §3
MCF7 = experiment: Antiproliferative activity against human MCF7 cells after 72 hrs by MTT assay; type: functional, cell-based; details: MCF7, 72 h; procedure, shortened: as §3
SAOS-2 = experiment: Antiproliferative activity against human Saos2 cells after 72 hrs by MTT assay; type: functional, cell-based; details: SAOS-2, 72 h; procedure, shortened: as §3
[6] = molecular target: T1, Cyclin-dependent kinase (Homo sapiens) (UniProt P06493+P11802+P24941+Q00535+Q00534+P50613+Q00526+Q00536+Q07002+P49336+Q00537+P21127+Q96Q40+Q9BWU1+O94921+P50750+Q15131+Q14004+Q8IZL9+Q9NYV4); experiment: Inhibition of CDK in human A2780 cells assessed as reduction of RNAP2 phosphorylation at Ser2 site at 5 uM after 6 hrs by Western bloting; type: cell-based
Procedure, shortened: (§4)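 Total cell lysate protein (10 µg) resolved on reducing 4-12% gradient SDS-PAGE after 6 h treatment at 5 µM; probed for RNAP-II phospho-Ser2 and phospho-Ser5 CTD alongside total RNAP-II.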

[7] = molecular target: T1, Cyclin-dependent kinase (Homo sapiens); experiment: Inhibition of CDK in human A2780 cells assessed as reduction of RNAP2 phosphorylation at Ser5 site at 5 uM after 6 hrs by Western bloting; type: cell-based; procedure, shortened: as §4
[8] = molecular target: T1, Cyclin-dependent kinase (Homo sapiens); experiment: Inhibition of CDK in human A2780 cells assessed as reduction of pRb levels at 5 uM after 6 hrs by Western bloting; type: cell-based
[9] = molecular target: T1, Cyclin-dependent kinase (Homo sapiens); experiment: Inhibition of CDK in human A2780 cells assessed as increase in p53 levels at 5 uM after 6 hrs by Western bloting; type: cell-based
A2780 [10] = experiment: Induction of apoptosis in human A2780 cells assessed as caspase 3/7 activity at 2.5 uM after 24 hrs […]; type: functional, cell-based; procedure, shortened: as §2
A2780 [11] = experiment: Induction of apoptosis in human A2780 cells assessed as TUNEL-positive cells at 5 uM after 24 hrs by TUNEL assay-based flow cytometric analysis; type: functional
Procedure, shortened: (§5)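 Cells exposed 24 h to 5 µM compound or assay diluent alone; TUNEL labelling with flow cytometry, 10 000 cells collected; apoptotic (TUNEL-positive) fraction gated against DNA-content cell cycle stage.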

WI-38 [12] = experiment: Induction of apoptosis in human WI38 cells assessed as TUNEL-positive cells at 5 uM after 24 hrs by TUNEL assay-based flow cytometric analysis; type: functional; procedure, shortened: as §5

Cyclin-dependent kinase 7/ cyclin H, sequence (P51946 whole entry): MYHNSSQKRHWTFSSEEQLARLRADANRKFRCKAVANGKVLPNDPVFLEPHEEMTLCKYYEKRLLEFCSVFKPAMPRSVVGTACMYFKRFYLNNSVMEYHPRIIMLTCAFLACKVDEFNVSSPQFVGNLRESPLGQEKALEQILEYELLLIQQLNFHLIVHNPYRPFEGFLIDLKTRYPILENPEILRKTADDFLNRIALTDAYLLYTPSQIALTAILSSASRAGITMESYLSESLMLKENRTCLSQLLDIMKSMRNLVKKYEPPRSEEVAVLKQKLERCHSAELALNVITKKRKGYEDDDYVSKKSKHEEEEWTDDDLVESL
Cyclin-dependent kinase 7/ cyclin H, sequence (P50613 whole entry): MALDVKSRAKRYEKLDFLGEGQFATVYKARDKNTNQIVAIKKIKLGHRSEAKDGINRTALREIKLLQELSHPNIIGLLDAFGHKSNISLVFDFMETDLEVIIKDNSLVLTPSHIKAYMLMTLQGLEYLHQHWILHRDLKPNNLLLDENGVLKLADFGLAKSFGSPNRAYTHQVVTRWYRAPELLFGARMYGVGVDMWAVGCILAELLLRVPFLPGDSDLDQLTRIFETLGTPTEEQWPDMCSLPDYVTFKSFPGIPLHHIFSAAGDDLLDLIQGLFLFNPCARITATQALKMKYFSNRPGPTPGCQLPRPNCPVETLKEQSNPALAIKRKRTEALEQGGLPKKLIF
Cyclin-dependent kinase 4/cyclin D1, sequence (P11802 whole entry): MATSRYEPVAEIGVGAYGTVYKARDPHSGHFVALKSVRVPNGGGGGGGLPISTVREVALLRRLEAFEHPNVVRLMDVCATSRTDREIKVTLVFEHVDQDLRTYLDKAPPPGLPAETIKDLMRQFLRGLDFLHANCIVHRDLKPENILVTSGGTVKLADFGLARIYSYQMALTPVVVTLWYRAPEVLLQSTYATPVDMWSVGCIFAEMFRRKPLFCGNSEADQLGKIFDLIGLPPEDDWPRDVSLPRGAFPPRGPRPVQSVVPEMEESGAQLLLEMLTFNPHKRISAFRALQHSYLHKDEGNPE
Cyclin-dependent kinase 4/cyclin D1, sequence (P24385 whole entry, further chain): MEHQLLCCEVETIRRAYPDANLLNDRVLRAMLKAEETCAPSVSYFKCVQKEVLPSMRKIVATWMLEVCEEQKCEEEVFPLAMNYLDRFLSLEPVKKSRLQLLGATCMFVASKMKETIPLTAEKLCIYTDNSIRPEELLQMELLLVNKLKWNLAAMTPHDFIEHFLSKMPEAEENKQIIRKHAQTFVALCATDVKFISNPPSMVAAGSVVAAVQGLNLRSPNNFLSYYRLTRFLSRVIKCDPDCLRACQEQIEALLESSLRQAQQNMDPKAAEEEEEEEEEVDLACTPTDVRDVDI
CDK9/cyclin T1, sequence (O60563 whole entry): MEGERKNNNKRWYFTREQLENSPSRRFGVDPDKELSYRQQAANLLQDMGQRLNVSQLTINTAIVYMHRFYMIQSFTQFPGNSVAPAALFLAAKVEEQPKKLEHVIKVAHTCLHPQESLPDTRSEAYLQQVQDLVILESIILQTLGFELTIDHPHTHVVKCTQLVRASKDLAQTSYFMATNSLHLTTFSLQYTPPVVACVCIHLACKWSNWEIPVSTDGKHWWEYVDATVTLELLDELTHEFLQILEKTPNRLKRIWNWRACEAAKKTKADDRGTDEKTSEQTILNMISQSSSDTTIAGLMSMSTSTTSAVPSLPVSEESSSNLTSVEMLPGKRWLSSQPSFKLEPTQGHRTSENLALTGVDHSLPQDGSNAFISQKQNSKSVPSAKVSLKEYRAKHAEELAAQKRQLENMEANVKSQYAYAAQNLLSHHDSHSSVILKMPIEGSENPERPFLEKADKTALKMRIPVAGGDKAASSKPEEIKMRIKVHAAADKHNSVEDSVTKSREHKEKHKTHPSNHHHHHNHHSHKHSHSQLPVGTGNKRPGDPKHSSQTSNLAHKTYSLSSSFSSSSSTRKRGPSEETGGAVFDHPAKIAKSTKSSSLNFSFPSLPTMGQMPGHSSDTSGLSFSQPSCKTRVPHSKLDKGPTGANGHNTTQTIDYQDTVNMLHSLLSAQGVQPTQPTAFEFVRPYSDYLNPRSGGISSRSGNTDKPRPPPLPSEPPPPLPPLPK
CDK9/cyclin T1, sequence (P50750 whole entry): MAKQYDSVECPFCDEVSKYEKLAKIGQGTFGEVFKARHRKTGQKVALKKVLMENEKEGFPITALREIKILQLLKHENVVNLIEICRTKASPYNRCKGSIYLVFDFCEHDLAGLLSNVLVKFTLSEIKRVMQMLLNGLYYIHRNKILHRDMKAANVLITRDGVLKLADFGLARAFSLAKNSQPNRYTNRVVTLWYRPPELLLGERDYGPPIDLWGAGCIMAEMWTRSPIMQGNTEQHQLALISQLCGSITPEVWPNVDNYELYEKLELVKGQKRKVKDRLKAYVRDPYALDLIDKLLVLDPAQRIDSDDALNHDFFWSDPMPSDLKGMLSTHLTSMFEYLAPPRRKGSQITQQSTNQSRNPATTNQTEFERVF
Cyclin-dependent kinase 1/cyclin B1, sequence (P06493 whole entry): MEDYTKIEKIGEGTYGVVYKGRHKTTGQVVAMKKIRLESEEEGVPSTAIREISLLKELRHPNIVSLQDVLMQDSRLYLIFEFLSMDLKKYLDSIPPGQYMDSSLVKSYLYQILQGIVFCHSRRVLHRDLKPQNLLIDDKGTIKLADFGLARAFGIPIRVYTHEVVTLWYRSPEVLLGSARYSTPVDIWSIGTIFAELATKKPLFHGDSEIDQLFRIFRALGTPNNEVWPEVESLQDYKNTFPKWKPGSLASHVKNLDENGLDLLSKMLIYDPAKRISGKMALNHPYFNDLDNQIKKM
Cyclin-dependent kinase 1/cyclin B1, sequence (P14635 whole entry, further chain): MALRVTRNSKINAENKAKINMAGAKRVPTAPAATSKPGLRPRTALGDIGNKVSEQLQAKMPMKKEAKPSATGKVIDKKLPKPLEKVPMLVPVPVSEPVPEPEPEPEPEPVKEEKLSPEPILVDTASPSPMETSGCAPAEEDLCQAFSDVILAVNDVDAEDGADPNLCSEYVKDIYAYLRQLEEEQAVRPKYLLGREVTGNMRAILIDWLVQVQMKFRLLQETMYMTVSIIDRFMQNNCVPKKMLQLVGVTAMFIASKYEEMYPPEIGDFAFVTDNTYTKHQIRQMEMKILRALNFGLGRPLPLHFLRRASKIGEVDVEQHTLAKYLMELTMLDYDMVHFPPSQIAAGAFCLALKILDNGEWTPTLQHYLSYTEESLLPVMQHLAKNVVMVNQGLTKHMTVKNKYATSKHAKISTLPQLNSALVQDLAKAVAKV

Ki [1] [nM]	Ki [2] [nM]	Ki [3] [nM]	Ki [4] [nM]	Ki (CDK9/cyclin T1) [nM]	Compound	further results
7500	1600	> 10000	> 10000	> 10000	Cc1nc2ccc3cnc(N(C)c4cccc([N+](=O)[O-])c4)nc3c2s1	
15000	200	> 10000	1000	640	Cc1nc2c(s1)-c1nc(Nc3ccc(N4CCOCC4)cc3)ncc1CC2	
700	920	2400	6300	670	COC(=O)c1ccc(Nc2ncc3c(n2)-c2sc(C)nc2CC3)cc1	
960	160	4900	> 10000	1900	Cc1nc2c(s1)-c1nc(Nc3ccc(C(F)(F)F)cc3)ncc1CC2	
18	1	130	140	3	Nc1nc2c(s1)-c1nc(Nc3cccc([N+](=O)[O-])c3)ncc1CC2	
360	11	580	53	32	Cc1nc2c(s1)-c1nc(Nc3cccc(O)c3)ncc1CC2	
2500	10	37	60	640	Cc1nc2c(s1)-c1nc(Nc3ccc(N(C)C)cc3)ncc1CC2	
200	1	540	300	490	Cc1nc2c(s1)-c1nc(Nc3ccc(O)cc3)ncc1CC2	
2700	590	> 10000	1800	12000	Cc1nc2c(s1)-c1nc(N(C)c3cccc([N+](=O)[O-])c3)ncc1CC2	
750	1	900	2200	260	Cc1nc2c(s1)-c1nc(Nc3ccccc3)ncc1CC2	
98	31	470	500	160	CN(C)c1ccc(Nc2ncc3c(n2)-c2sc(N)nc2CC3)cc1	
630	88	330	1200	110	Nc1nc2c(s1)-c1nc(Nc3ccccc3)ncc1CC2	
310	130	> 10000	4800	140	Cc1nc2c(s1)-c1nc(Nc3ccc([N+](=O)[O-])cc3)ncc1CC2	
320	23	2000	790	2	Cc1nc2c(s1)-c1nc(Nc3cccc([N+](=O)[O-])c3)ncc1CC2	Activity (WI-38 [5]): inactive; IC50 (A549): 690 nM; IC50 (HeLa): 1100 nM; IC50 (HT-29): 1400 nM; IC50 (MCF7): 1700 nM; IC50 (SAOS-2): 1200 nM; Activity [6]: Active; Activity [7]: Active; Activity [8]: Active; Activity [9]: Active; Activity (A2780 [10]): Active; Activity (A2780 [11]): 20%; Activity (WI-38 [12]): 0.7%
78	49	120	1100	1000	COc1ccc(Nc2ncc3c(n2)-c2sc(C)nc2CC3)cn1	
1700	24	2700	> 10000	> 10000	Cc1nc2ccc3cnc(Nc4ccccc4)nc3c2s1	
> 10000	> 10000	> 10000	> 10000	> 10000	Cc1nc2c(s1)-c1nc(N)ncc1CC2	
19	25	40	1400	1200	Cc1nc2c(s1)-c1nc(Nc3ccc(Cl)nc3)ncc1CC2	
